# Measurements pooled from the literature.
# Protocols differ between the studies behind these lines.
# Target: Calcium/calmodulin-dependent protein kinase type 1 (CAMK1, Homo sapiens, UniProt Q14012)
SMILES,test,conditions,endpoint,result
C=CC(=O)N1CCC([C@@H]2CCNc3c(C(N)=O)c(-c4ccc(Oc5ccccc5)cc4)nn32)CC1,"enzyme activity, inhibitor",1 µM,inhibition,7%
Cc1cc(O)c(-c2ccc([C@@H](C)CN(C)C)cc2)c2c1[nH]c(=O)c1sccc12,"cell-free assay, inhibitor","0.1 µM, lysate",inhibition,2.27%
Cc1ccc(NC(=O)c2ccnc(C(F)(F)F)c2)cc1-c1cc(OCCO)nc(N2CCOCC2)c1,binding,1 µM,remaining binding,100%
CC#CC(=O)N1CCC[C@H]1c1nc(-c2ccc(C(=O)Nc3ccccn3)cc2)c2c(N)nccn12,"enzyme activity, inhibitor",1 µM,inhibition,26%
CCCCC(=O)Nc1ccc(-c2ccc3ncn(CCC)c(=O)c3c2)cn1,"binding, competition with immobilised ligand",0.5 µM,remaining binding,88%
C1=C/COCc2cc(ccc2OCCN2CCCC2)Nc2nccc(n2)-c2cccc(c2)COC/1,binding,0.1 µM,remaining binding,65%
C[C@H]1CC[C@H](n2c3cnccc3c3cnc(Nc4ccc5c(n4)CCN(C(=O)CO)C5)nc32)CC1,cell-free assay,1 µM,remaining signal,45%
COc1ccc2oc(-c3ccc4nc(N)oc4c3)c/c(=N\c3ccccc3NC(=O)CCN)c2c1,binding,1 µM,remaining binding,70%
